According to ChEMBL document CHEMBL4033798, “Discovery of Novel KRAS-PDEδ Inhibitors by Fragment-Based Drug Design” (J Med Chem, 2018):

Tested on: CAPAN-1
Test: Antiproliferative activity against KRAS-dependent human Capan1 cells after 48 hrs by CCK8 assay
Settings: CAPAN-1, 48 h

| SMILES | IC50 |
| --- | --- |
| Cc1nccn1CCOc1ccc(N2C(=O)c3ccccc3NC2c2ccccc2F)cc1 (stereo not drawn) | > 100 µM |
| O=C1c2ccccc2NC(c2ccccn2)N1c1ccc(OCCn2ccnc2-c2ccccc2)cc1 (stereo not drawn) | 52 µM |
| O=C1c2cc(F)ccc2N(CC2CC2)C(c2ccccc2F)N1C1CCN(CCCn2ccnc2-c2ccccc2)CC1 (stereo not drawn) | 8.8 µM |
| O=C1c2cc(Cl)ccc2NC(c2ccccc2F)N1CCOc1ccc(-c2nc3ccccc3n2Cc2ccncc2)cc1 (stereo not drawn) | > 100 µM |
| O=C1c2ccc(F)cc2NC(c2ccccc2F)N1C1CCN(CCCn2ccnc2-c2ccccc2)CC1 (stereo not drawn) | 35 µM |
| Cc1ccc2c(c1)NC(c1ccccc1F)N(C1CCN(CCCn3ccnc3-c3ccccc3)CC1)C2=O (stereo not drawn) | 78 µM |
| Cc1ccc2c(c1)C(=O)N(C1CCN(CCCn3ccnc3-c3ccccc3)CC1)C(c1ccccc1F)N2 (stereo not drawn) | 42 µM |
| O=C1c2ccccc2NC(c2ccccc2F)N1c1ccc(OCCn2ccnc2)cc1 (stereo not drawn) | > 100 µM |
| O=C1c2cc(F)ccc2N(CC2CCCCC2)C(c2ccccc2F)N1C1CCN(CCCn2ccnc2-c2ccccc2)CC1 (stereo not drawn) | 54.6 µM |
| COc1ccc2c(c1)NC(c1ccccc1F)N(C1CCN(CCCn3ccnc3-c3ccccc3)CC1)C2=O (stereo not drawn) | 82 µM |
| O=C1c2ccc(Cl)cc2NC(c2ccccc2F)N1CCOc1ccc(-c2nc3ccccc3n2Cc2ccncc2)cc1 (stereo not drawn) | > 100 µM |
| O=C1c2cc(F)ccc2N(CC2CCCC2)C(c2ccccc2F)N1C1CCN(CCCn2ccnc2-c2ccccc2)CC1 (stereo not drawn) | 12.4 µM |
| O=C1c2ccccc2NC(c2ccccc2F)N1c1ccc(OCCn2c(-c3ccccc3)nc3ccccc32)cc1 (stereo not drawn) | > 100 µM |
| O=C1c2cc(F)ccc2NC(c2ccccc2F)N1CCOc1ccc(-c2nc3ccccc3n2Cc2ccncc2)cc1 (stereo not drawn) | > 100 µM |
| Cc1nccn1CCOc1ccc(N2C(=O)c3ccccc3NC2c2ccccn2)cc1 (stereo not drawn) | > 100 µM |
| CN1c2ccc(F)cc2C(=O)N(C2CCN(CCCn3ccnc3-c3ccccc3)CC2)C1c1ccccc1F (stereo not drawn) | 47 µM |
| COc1ccc2c(c1)NC(c1ccccc1F)N(CCOc1ccc(-c3nc4ccccc4n3Cc3ccncc3)cc1)C2=O (stereo not drawn) | > 100 µM |
| O=C1c2ccccc2NC(c2ccccc2F)N1c1ccc(OCCn2ccnc2-c2ccccc2)cc1 (stereo not drawn) | > 100 µM |
| Cc1ccc2c(c1)C(=O)N(CCOc1ccc(-c3nc4ccccc4n3Cc3ccncc3)cc1)C(c1ccccc1F)N2 (stereo not drawn) | > 100 µM |
| O=C1c2ccccc2NC(c2ccccn2)N1c1ccc(OCCn2c(-c3ccccc3)nc3ccccc32)cc1 (stereo not drawn) | > 100 µM |
| O=C1c2cc(F)ccc2N(CC2CCC2)C(c2ccccc2F)N1C1CCN(CCCn2ccnc2-c2ccccc2)CC1 (stereo not drawn) | 11.6 µM |
| O=C1c2ccccc2NC(c2ccccn2)N1c1ccc(OCCn2ccnc2)cc1 (stereo not drawn) | > 100 µM |
| Cc1ccc(-n2nc3c(=O)n(CCCC(=O)NCC(C)c4ccccc4)nc(C)c3c2C)cc1 (stereo not drawn) | 48 µM |
| O=C1c2cc(F)ccc2NC(c2ccccc2F)N1C1CCN(CCCn2ccnc2-c2ccccc2)CC1 (stereo not drawn) | 33 µM |
| O=C1c2ccc(F)cc2NC(c2ccccc2F)N1CCOc1ccc(-c2nc3ccccc3n2Cc2ccncc2)cc1 (stereo not drawn) | > 100 µM |
| O=C1c2ccccc2NC(c2ccccc2F)N1C1CCN(CCCn2ccnc2-c2ccccc2)CC1 (stereo not drawn) | 34 µM |
| COc1ccc2c(c1)C(=O)N(C1CCN(CCCn3ccnc3-c3ccccc3)CC1)C(c1ccccc1F)N2 (stereo not drawn) | 74 µM |
| O=C1c2ccccc2NC(c2ccccc2F)N1CCOc1ccc(-c2nc3ccccc3n2Cc2ccncc2)cc1 (stereo not drawn) | > 100 µM |
| Cc1nc2ccccc2n1CCOc1ccc(N2C(=O)c3ccccc3NC2c2ccccc2F)cc1 (stereo not drawn) | > 100 µM |

Tested on: CAPAN-1
Test: Induction of apoptosis in KRAS-dependent human Capan1 cells at 10 uM incubated for 48 hrs by Annexin-V FITC/propidium iodide staining-based flow cytometry (reference value: 3.51%)
Format: functional
Settings: not given
Procedure, shortened: (§1)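 Capan-1 cells were exposed to compound for 48 h, with 0.1% DMSO as the vehicle control. The read-out is the percentage of apoptotic cells. Compounds were tested at 10, 25 or 50 μM.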

| SMILES | Activity |
| --- | --- |
| O=C1c2cc(F)ccc2N(CC2CC2)C(c2ccccc2F)N1C1CCN(CCCn2ccnc2-c2ccccc2)CC1 (stereo not drawn) | 17.95% |

Tested on: CAPAN-1
Test: Induction of apoptosis in KRAS-dependent human Capan1 cells at 50 uM incubated for 48 hrs by Annexin-V FITC/propidium iodide staining-based flow cytometry (reference value: 3.51%)
Format: functional
Settings: not given
Procedure, shortened: as §1

| SMILES | Activity |
| --- | --- |
| Cc1ccc(-n2nc3c(=O)n(CCCC(=O)NCC(C)c4ccccc4)nc(C)c3c2C)cc1 (stereo not drawn) | 20.5% |

Tested on: CAPAN-1
Test: Induction of apoptosis in KRAS-dependent human Capan1 cells at 25 uM incubated for 48 hrs by Annexin-V FITC/propidium iodide staining-based flow cytometry (reference value: 3.51%)
Format: functional
Settings: not given
Procedure, shortened: as §1

| SMILES | Activity |
| --- | --- |
| O=C1c2cc(F)ccc2N(CC2CC2)C(c2ccccc2F)N1C1CCN(CCCn2ccnc2-c2ccccc2)CC1 (stereo not drawn) | 36.4% |

Tested on: CAPAN-1
Test: Induction of apoptosis in KRAS-dependent human Capan1 cells after 48 hrs by Annexin-V FITC/propidium iodide staining-based flow cytometry
Format: functional, cell-based
Settings: not given
Procedure, shortened: as §1

| SMILES | Activity |
| --- | --- |
| O=C1c2cc(F)ccc2N(CC2CC2)C(c2ccccc2F)N1C1CCN(CCCn2ccnc2-c2ccccc2)CC1 (stereo not drawn) | Dose-dependent effect |
